Source: ChEMBL document CHEMBL4689842, “EUbOPEN Chemogenomics Library wave 1” (2021)

Test system: Fibroblast
Assay: Multiplex assay against human fibroblast
Type: toxicity, cell-based
Procedure, shortened: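 With compound added, live cells were imaged on a CQ1 microscope at 37°C and 5% CO2; staining with Hoechst33342, BioTracker Green Microtubule Cytoskeleton Dye, MitoTracker Red and Annexin V Alexa Fluor 680 had been done at seeding. The CellPathfinder machine-learning gating scheme split cells into Hoechst high-intensity objects or normal cells, normal cells into healthy, pyknosed or fragmented nuclei, and pyknosed cells into mitotic or apoptotic. The tubulin, mitochondrial-mass and membrane-permeability phenotypes are per cents of healthy-nucleus cells.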

[1] = 12 h, 1 µM, compound concentration 1 uM, replicate 1
[2] = 12 h, 1 µM, compound concentration 1 uM, replicate 2
[3] = 12 h, 10 µM, compound concentration 10 uM, replicate 1
[4] = 12 h, 10 µM, compound concentration 10 uM, replicate 2
[5] = 24 h, 1 µM, compound concentration 1 uM, replicate 1
[6] = 24 h, 1 µM, compound concentration 1 uM, replicate 2
[7] = 24 h, 10 µM, compound concentration 10 uM, replicate 1
[8] = 24 h, 10 µM, compound concentration 10 uM, replicate 2
[9] = 48 h, 1 µM, compound concentration 1 uM, replicate 1
[10] = 48 h, 1 µM, compound concentration 1 uM, replicate 2
[11] = 48 h, 10 µM, compound concentration 10 uM, replicate 1
[12] = 48 h, 10 µM, compound concentration 10 uM, replicate 2

`CN(C)C(=O)C(CCN1CCC(O)(c2ccc(Cl)cc2)CC1)(c1ccccc1)c1ccccc1.Cl` [LOPERAMIDE HYDROCHLORIDE] was tested, and the “Population Apoptotic (%)” value [1] was 54%, the “Population Fragmented Nuclei (%)” value [1] was 26% and the “Population Healthy Nuclei (%)” value [1] was 42%. For the same compound, the “Population Hoechst High Intensity Objects (%)” value [1] was 12%, the “Population Membrane Permeable-Phenotype (%)” value [1] was 19% and the “Population Mitochondria Different-Phenotype (%)” value [1] was 19%. For the same compound, the “Population Mitotic Cells (%)” value [1] was 45%, the “Population Normal (%)” value [1] was 87% and the “Population Pyknosed Nuclei (%)” value [1] was 31%. The “Population Tubulin-Different-Phenotype (%)” value [1] was 54%, the “Total Cell Count” value [1] was 155 and the “Population Apoptotic (%)” value [2] was 25%. For the same compound, the “Population Fragmented Nuclei (%)” value [2] was 5%, the “Population Healthy Nuclei (%)” value [2] was 88% and the “Population Hoechst High Intensity Objects (%)” value [2] was 7%. For the same compound, the “Population Membrane Permeable-Phenotype (%)” value [2] was 11%, the “Population Mitochondria Different-Phenotype (%)” value [2] was 90% and the “Population Mitotic Cells (%)” value [2] was 75%. The “Population Normal (%)” value [2] was 92%, the “Population Pyknosed Nuclei (%)” value [2] was 6% and the “Population Tubulin-Different-Phenotype (%)” value [2] was 65%. The “Total Cell Count” value [2] was 55, the “Population Apoptotic (%)” value [3] was 64% and the “Population Fragmented Nuclei (%)” value [3] was 23%. The “Population Healthy Nuclei (%)” value [3] was 29%, the “Population Hoechst High Intensity Objects (%)” value [3] was 12% and the “Population Membrane Permeable-Phenotype (%)” value [3] was 0%. For the same compound, the “Population Mitochondria Different-Phenotype (%)” value [3] was 87%, the “Population Mitotic Cells (%)” value [3] was 35% and the “Population Normal (%)” value [3] was 87%. For the same compound, the “Population Pyknosed Nuclei (%)” value [3] was 46%, the “Population Tubulin-Different-Phenotype (%)” value [3] was 92% and the “Total Cell Count” value [3] was 158. The “Population Apoptotic (%)” value [4] was 82%, the “Population Fragmented Nuclei (%)” value [4] was 8% and the “Population Healthy Nuclei (%)” value [4] was 48%. For the same compound, the “Population Hoechst High Intensity Objects (%)” value [4] was 6%, the “Population Membrane Permeable-Phenotype (%)” value [4] was 94% and the “Population Mitochondria Different-Phenotype (%)” value [4] was 100%. The “Population Mitotic Cells (%)” value [4] was 17%, the “Population Normal (%)” value [4] was 93% and the “Population Pyknosed Nuclei (%)” value [4] was 43%. The “Population Tubulin-Different-Phenotype (%)” value [4] was 100%, the “Total Cell Count” value [4] was 64 and the “Population Apoptotic (%)” value [5] was 45%. The “Population Fragmented Nuclei (%)” value [5] was 22%, the “Population Healthy Nuclei (%)” value [5] was 52% and the “Population Hoechst High Intensity Objects (%)” value [5] was 12%. The “Population Membrane Permeable-Phenotype (%)” value [5] was 19%, the “Population Mitochondria Different-Phenotype (%)” value [5] was 20% and the “Population Mitotic Cells (%)” value [5] was 54%. For the same compound, the “Population Normal (%)” value [5] was 87%, the “Population Pyknosed Nuclei (%)” value [5] was 25% and the “Population Tubulin-Different-Phenotype (%)” value [5] was 55%. The “Total Cell Count” value [5] was 157, the “Population Apoptotic (%)” value [6] was 53% and the “Population Fragmented Nuclei (%)” value [6] was 5%. For the same compound, the “Population Healthy Nuclei (%)” value [6] was 71%, the “Population Hoechst High Intensity Objects (%)” value [6] was 4% and the “Population Membrane Permeable-Phenotype (%)” value [6] was 16%. For the same compound, the “Population Mitochondria Different-Phenotype (%)” value [6] was 89%, the “Population Mitotic Cells (%)” value [6] was 46% and the “Population Normal (%)” value [6] was 95%. For the same compound, the “Population Pyknosed Nuclei (%)” value [6] was 22%, the “Population Tubulin-Different-Phenotype (%)” value [6] was 62% and the “Total Cell Count” value [6] was 68. For the same compound, the “Population Apoptotic (%)” value [7] was 82%, the “Population Fragmented Nuclei (%)” value [7] was 26% and the “Population Healthy Nuclei (%)” value [7] was 33%. For the same compound, the “Population Hoechst High Intensity Objects (%)” value [7] was 24%, the “Population Membrane Permeable-Phenotype (%)” value [7] was 7% and the “Population Mitochondria Different-Phenotype (%)” value [7] was 77%. For the same compound, the “Population Mitotic Cells (%)” value [7] was 17%, the “Population Normal (%)” value [7] was 75% and the “Population Pyknosed Nuclei (%)” value [7] was 39%. For the same compound, the “Population Tubulin-Different-Phenotype (%)” value [7] was 92%, the “Total Cell Count” value [7] was 156 and the “Population Apoptotic (%)” value [8] was 98%. The “Population Fragmented Nuclei (%)” value [8] was 10%, the “Population Healthy Nuclei (%)” value [8] was 26% and the “Population Hoechst High Intensity Objects (%)” value [8] was 10%. The “Population Membrane Permeable-Phenotype (%)” value [8] was 86%, the “Population Mitochondria Different-Phenotype (%)” value [8] was 95% and the “Population Mitotic Cells (%)” value [8] was 1%. The “Population Normal (%)” value [8] was 89%, the “Population Pyknosed Nuclei (%)” value [8] was 62% and the “Population Tubulin-Different-Phenotype (%)” value [8] was 95%. For the same compound, the “Total Cell Count” value [8] was 70, the “Population Apoptotic (%)” value [9] was 67% and the “Population Fragmented Nuclei (%)” value [9] was 29%. For the same compound, the “Population Healthy Nuclei (%)” value [9] was 46%, the “Population Hoechst High Intensity Objects (%)” value [9] was 14% and the “Population Membrane Permeable-Phenotype (%)” value [9] was 8%. For the same compound, the “Population Mitochondria Different-Phenotype (%)” value [9] was 9%, the “Population Mitotic Cells (%)” value [9] was 32% and the “Population Normal (%)” value [9] was 85%. The “Population Pyknosed Nuclei (%)” value [9] was 23%, the “Population Tubulin-Different-Phenotype (%)” value [9] was 56% and the “Total Cell Count” value [9] was 155. For the same compound, the “Population Apoptotic (%)” value [10] was 75%, the “Population Fragmented Nuclei (%)” value [10] was 34% and the “Population Healthy Nuclei (%)” value [10] was 62%. The “Population Hoechst High Intensity Objects (%)” value [10] was 12%, the “Population Membrane Permeable-Phenotype (%)” value [10] was 12% and the “Population Mitochondria Different-Phenotype (%)” value [10] was 8%. For the same compound, the “Population Mitotic Cells (%)” value [10] was 25%, the “Population Normal (%)” value [10] was 87% and the “Population Pyknosed Nuclei (%)” value [10] was 3%. For the same compound, the “Population Tubulin-Different-Phenotype (%)” value [10] was 70%, the “Total Cell Count” value [10] was 137 and the “Population Apoptotic (%)” value [11] was 86%. The “Population Fragmented Nuclei (%)” value [11] was 36%, the “Population Healthy Nuclei (%)” value [11] was 38% and the “Population Hoechst High Intensity Objects (%)” value [11] was 36%. The “Population Membrane Permeable-Phenotype (%)” value [11] was 2%, the “Population Mitochondria Different-Phenotype (%)” value [11] was 70% and the “Population Mitotic Cells (%)” value [11] was 13%. For the same compound, the “Population Normal (%)” value [11] was 63%, the “Population Pyknosed Nuclei (%)” value [11] was 25% and the “Population Tubulin-Different-Phenotype (%)” value [11] was 70%. The “Total Cell Count” value [11] was 139, the “Population Apoptotic (%)” value [12] was 90% and the “Population Fragmented Nuclei (%)” value [12] was 37%. The “Population Healthy Nuclei (%)” value [12] was 52%, the “Population Hoechst High Intensity Objects (%)” value [12] was 45% and the “Population Membrane Permeable-Phenotype (%)” value [12] was 0%. The “Population Mitochondria Different-Phenotype (%)” value [12] was 85%, the “Population Mitotic Cells (%)” value [12] was 9% and the “Population Normal (%)” value [12] was 54%. For the same compound, the “Population Pyknosed Nuclei (%)” value [12] was 9%, the “Population Tubulin-Different-Phenotype (%)” value [12] was 88% and the “Total Cell Count” value [12] was 214.
